The text below walks through data of the array DNA melting data of Ke et al. (doi:10.1101/2024.01.08.574731).

The nature of data set [1]: folding enthalpy; higher = less favourable; fluorescence melt of hairpins on a sequencing array, two-state fit. The conditions noted are these: sodium 0.088 M. Put shortly: (§1)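 Library hairpins on a sequenced MiSeq flow cell carried annealed Cy3 and quencher oligos, and their Cy3 fluorescence was imaged in 50 mM Na-HEPES pH 8.0 with 25 mM NaCl, in 2.5 °C steps up to 60 °C. Signals were normalised to Cy3 before quenching and to control constructs. Melting temperature and folding enthalpy were obtained from bootstrapped two-state fits, combined by inverse-variance weighting across four replicates, and the fitted temperatures were then raised by 9.35 °C to match UV melts.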

Data set [2] can be described thus: melting temperature; fluorescence melt of hairpins on a sequencing array, two-state fit, raised by 9.35 °C to match UV melts. The note with it: sodium 0.088 M. In outline: as §1

In the case of GGTCGTGGAAACACGGTC (..((((....))))..), the folding enthalpy in data set [1] is -15.8 kcal/mol. Moreover, the Tm in data set [2] was 41.4 °C.

Turning to GGTCGTGGAAACATGGCC ((.(.((....)).).)), the folding enthalpy in data set [1] was -24 kcal/mol. Moreover, the Tm in data set [2] came to 45.8 °C.

On to GGTCTACGAAAGTACACC (((.(((....))).))), for which the folding enthalpy in data set [1] is -22 kcal/mol. The Tm in data set [2] turned out to be 35.8 °C.

Consider GGTCTACGAAAGTATACC (((.(((....))).))), for which, in data set [1], the folding enthalpy was -35.5 kcal/mol. In data set [2], the Tm was found to be 42.2 °C.

For GGTCTCACGAAAGTGACC (((..(((....)))))), the folding enthalpy in data set [1] is -14.5 kcal/mol. Besides, in data set [2], the Tm turned out to be 37.9 °C.

In the case of GGTCTCGAAAGAGAACC ((((((....))).))), the folding enthalpy in data set [1] was -19 kcal/mol. Further, the Tm in data set [2] was found to be 50 °C.

Regarding GGTCTCGAAAGAGCGACC ((((((....)))..))), the folding enthalpy in data set [1] was -18.1 kcal/mol. Besides, the Tm in data set [2] worked out at 37.3 °C.

As to GGTCTCGAAAGAGGACC ((((((....))).))), the folding enthalpy in data set [1] is -28.3 kcal/mol. Also, the Tm in data set [2] came out at 49.5 °C.

Consider GGTCTCGAAAGAGTACC ((((((....))).))), for which, in data set [1], the folding enthalpy is -24.3 kcal/mol. Also, the Tm in data set [2] is 46.8 °C.

In the case of GGTCTCGAAAGAGTTACC ((((((....)))..))), in data set [1], the folding enthalpy was -17.3 kcal/mol. The Tm in data set [2] amounted to 32.3 °C.

Consider GGTCTCGCGAAAGCGACC (((..(((....)))))), for which the folding enthalpy in data set [1] is -9.72 kcal/mol. For the same sequence, the Tm in data set [2] turned out to be 33.2 °C.

On to GGTCTGACGAAAGTCACC (((..(((....)))))), for which the folding enthalpy in data set [1] was -10.4 kcal/mol. For the same sequence, in data set [2], the Tm came to 27.8 °C.

Consider GGTCTGCCGAAAGGCACC (((..(((....)))))), for which the folding enthalpy in data set [1] was -6.75 kcal/mol. Also, in data set [2], the Tm turned out to be 28.8 °C.

For the sequence GGTCTGGGAAACCAGACC (((((((....))))))), in data set [1], the folding enthalpy was -47.2 kcal/mol. In addition, in data set [2], the Tm amounted to 67.7 °C.

For the sequence GGTCTGGGAAACCAGGCC ((.((((....)))).)), the folding enthalpy in data set [1] is -47.6 kcal/mol. Also, the Tm in data set [2] came to 56.9 °C.

As for GGTCTGGGAAACCAGGTC (..((((....))))..), the folding enthalpy in data set [1] is -14.3 kcal/mol. Also, in data set [2], the Tm was determined as 34.9 °C.

In the case of GGTCTGGGAAACCGGATC (.((.((....)).)).), in data set [1], the folding enthalpy is -23.2 kcal/mol. For the same sequence, in data set [2], the Tm turned out to be 40 °C.

Regarding GGTCTGGGAAACTGGACC ((((..(....)..)))), in data set [1], the folding enthalpy was -31.1 kcal/mol. In addition, the Tm in data set [2] is 45.1 °C.

As to GGTCTTACGAAAGTAACC (((..(((....)))))), the folding enthalpy in data set [1] is -10.7 kcal/mol. In addition, in data set [2], the Tm amounted to 25.7 °C.

Regarding GGTCTTCCGAAAGGAACC (((..(((....)))))), the folding enthalpy in data set [1] was -10.5 kcal/mol. Also, in data set [2], the Tm was determined as 26.5 °C.

Take GGTCTTGGAAACAAGATC (.(((((....))))).): in data set [1], the folding enthalpy is -25.7 kcal/mol. In data set [2], the Tm was determined as 44.5 °C.

Turning to GGTGAAACGAAAGTTACC (((..(((....)))))), the folding enthalpy in data set [1] is -18 kcal/mol. In addition, the Tm in data set [2] was 30.5 °C.

For the sequence GGTGAACCGAAAGGTACC (((..(((....)))))), the folding enthalpy in data set [1] was -18 kcal/mol. Besides, the Tm in data set [2] amounted to 37.8 °C.

Regarding GGTGAACGAAAGTTGACC (((.(((....))).))), the folding enthalpy in data set [1] was -30.4 kcal/mol. Moreover, in data set [2], the Tm is 48.9 °C.

For the sequence GGTGAAGGAAACTCCACC ((((.((....)).)))), the folding enthalpy in data set [1] is -31.3 kcal/mol. In data set [2], the Tm was 39 °C.

Take GGTGAAGGAAACTTTGCC ((..(((....)))..)): the folding enthalpy in data set [1] is -25.4 kcal/mol. Further, the Tm in data set [2] was found to be 34.6 °C.

For GGTGACGGAAACACCACC ((((..(....)..)))), the folding enthalpy in data set [1] is -20 kcal/mol. Further, in data set [2], the Tm was 34.5 °C.

In the case of GGTGACGGAAACGTCGCC ((.((((....)))).)), the folding enthalpy in data set [1] is -34 kcal/mol. Besides, the Tm in data set [2] came out at 64.6 °C.

For the sequence GGTGACTCGAAAGAGACC (((..(((....)))))), the folding enthalpy in data set [1] was -16.5 kcal/mol. The Tm in data set [2] worked out at 33 °C.

In the case of GGTGAGACGAAAGTCACC (((..(((....)))))), in data set [1], the folding enthalpy was -17.1 kcal/mol. The Tm in data set [2] came to 46.8 °C.

Turning to GGTGAGCGAAAGCTAACC (((.(((....))).))), the folding enthalpy in data set [1] was -33.3 kcal/mol. Also, the Tm in data set [2] amounted to 55.5 °C.

On to GGTGAGGAAACTCACC ((((((....)))))), for which the folding enthalpy in data set [1] was -35 kcal/mol. Moreover, the Tm in data set [2] came out at 61.6 °C.

Consider GGTGAGGCGAAAGCCACC (((..(((....)))))), for which the folding enthalpy in data set [1] was -16.1 kcal/mol. Besides, the Tm in data set [2] was determined as 51.7 °C.

Take GGTGAGGGAAACCTCACC (((((((....))))))): the folding enthalpy in data set [1] was -43.2 kcal/mol. Moreover, the Tm in data set [2] turned out to be 67.5 °C.

For the sequence GGTGAGGGAAACCTTACC (((.(((....))).))), the folding enthalpy in data set [1] was -33.9 kcal/mol. Moreover, the Tm in data set [2] turned out to be 46.6 °C.

Take GGTGAGGGAAACCTTGCC ((..(((....)))..)): the folding enthalpy in data set [1] was -21.7 kcal/mol. For the same sequence, in data set [2], the Tm was determined as 41.8 °C.
